These results are taken from ChEMBL document CHEMBL1671729, “In vivo protection provided by a synthetic new alpha-galactosyl ceramide analog against bacterial and viral infections in murine models” (2010).

The subject of experiment [1] is Japanese encephalitis virus. Put plainly: Antiviral activity against Japanese encephalitis virus RP-9 infected in C57BL/6 mouse assessed as mouse survival rate at 1 ug, ip administered one day before and 1 day after viral infection measured after 25 days post infection relative to solvent treated control. The class given is functional.
For experiment [2], the system named is Novosphingobium capsulatum. Nature of the experiment: Antibacterial activity against Sphingomonas capsulata ATCC 14666 infected in C57BL/6 mouse assessed as reduction in lung bacterial load at 100 ug/kg, ip administered 2 hrs post infection measured 24 hrs post infection. The class given is functional, organism-based.
The test system of experiment [3] is Staphylococcus aureus. Put plainly: Antibacterial activity against luminescent Staphylococcus aureus Xen29 infected in BALB/c mouse deep thigh wound infection model assessed as reduction in bacterial load at 150 ug/kg, ip administered 3 hrs post infection by iVIS in-vivo imaging system. The format is functional, organism-based. The method, boiled down:
(§1)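 Female BALB/c mice were infected in the left posterior thigh muscle with 3 × 10^8 CFU luminescent S. aureus Xen29 in 200 μl PBS. Glycolipid at 150 μg/kg or vehicle was given i.p. at 3 h, 0 h or 6 h post-infection. Live mice were imaged at 48 h, and RLU per mouse was compared by one-way ANOVA with Tukey posttest.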

For experiment [4], the system named is Japanese encephalitis virus. Nature of the experiment: Antiviral activity against Japanese encephalitis virus RP-9 infected in Stat-1-knockout immunodeficient C57BL/6 mouse assessed as mouse survival rate at 1 ug, ip administered one day before and 1 day after viral infection measured after 25 days post infection relative to solvent treated control. The format is functional.

The test system of experiment [5] is Japanese encephalitis virus. Nature of the experiment: Antiviral activity against Japanese encephalitis virus RP-9 infected in Ig-mu chain-knockout immunodeficient C57BL/6 mouse assessed as mouse survival rate at 1 ug, ip administered one day before and 1 day after viral infection measured after 25 days post infection relative to solvent treated control. The format is functional, organism-based.

In experiment [6] the test system is Japanese encephalitis virus. Put plainly: Antiviral activity against Japanese encephalitis virus RP-9 infected in CD8-alpha chain-knockout immunodeficient C57BL/6 mouse assessed as mouse survival rate at 1 ug, ip administered one day before and 1 day after viral infection measured after 25 days post infection relative to solvent treated control. The format is functional.

Experiment [7] has as its system Japanese encephalitis virus. Put plainly: Antiviral activity against Japanese encephalitis virus RP-9 infected in C57BL/6 mouse assessed as mouse survival rate at 1 ug, ip administered one day before viral infection measured after 25 days post infection relative to solvent treated control. The class given is functional.
In experiment [8] the test system is Japanese encephalitis virus. Nature of the experiment: Antiviral activity against Japanese encephalitis virus RP-9 infected in C57BL/6 mouse assessed as mouse survival rate at 1 ug, ip administered simultaneously with viral infection measured after 25 days post infection relative to solvent treated control. The class given is functional.
Experiment [9] relates to Japanese encephalitis virus. Put plainly: Antiviral activity against Japanese encephalitis virus RP-9 infected in C57BL/6 mouse assessed as mouse survival rate at 1 ug, ip administered one day after viral infection measured after 25 days post infection relative to solvent treated control. The class given is functional.
The test system of experiment [10] is Novosphingobium capsulatum. Put plainly: Antibacterial activity against Sphingomonas capsulata ATCC 14666 infected in C57BL/6 mouse assessed as reduction in lung bacterial load at 50 ug/kg, ip administered 2 hrs post infection measured 24 hrs post infection. The format is functional, organism-based.
Experiment [11] deals with Staphylococcus aureus. Put plainly: Antibacterial activity against luminescent Staphylococcus aureus Xen29 infected in BALB/c mouse deep thigh wound infection model assessed as reduction in bacterial load at 150 ug/kg, ip administered immediately after infection measured 48 hrs post infection by iVIS in-vivo imaging system. The class given is functional, organism-based. The essentials: as §1

Experiment [12] deals with Staphylococcus aureus. Nature of the experiment: Antibacterial activity against luminescent Staphylococcus aureus Xen29 infected in BALB/c mouse deep thigh wound infection model assessed as reduction in bacterial load at 150 ug/kg, ip administered 6 hr post infection after infection measured 48 hrs post infection by iVIS in-vivo imaging system. The class given is functional, organism-based. The method, boiled down:
as §1

Activity calls are given as the source filed them. The calls are words filed in the database; no cut-off is given here.

In the case of `CCCCCCCCCCCCCCCCCCCCCCCCCC(=O)N[C@@H](CO[C@H]1O[C@H](CO)[C@H](O)[C@H](O)[C@H]1O)[C@H](O)[C@H](O)CCCCCCCCCCCCCC` [RGI-7000], the Survival in experiment [1] was found to be 57%. Besides, the inhibition entry (in [2]; with Staphylococcus aureus [3]) was “Active” each time.
Turning to `CCCCCCCCCCCCCCCCCCCCCCCCCC(=O)N[C@@H](CO[C@H]1O[C@H](CO)[C@H](O)[C@H](OS(=O)(=O)O)[C@H]1O)[C@H](O)[C@H](O)CCCCCCCCCCCCCC`, the inhibition entry in experiment [2] was “inactive”.
The same measure, in the same setting: the entry for `CCCCCCCCCCCCCCCCCCCCCCCCCC(=O)N[C@@H](CO[C@H]1O[C@H](C(=O)O)[C@H](O)[C@H](O)[C@H]1O)[C@H](O)[C@H](O)CCCCCCCCCCCCCC` is “Active”.
`CCCCCCCCCCCCCC[C@@H](O)[C@@H](O)[C@H](CO[C@H]1O[C@H](C(=O)O)[C@H](O)[C@H](O)[C@H]1O)NC(=O)CCCCCCCCCCc1ccc(F)cc1`: the Survival is 71% in experiment [1]; 0% in [4]; 22% in experiment [6]; 60% in experiment [7]; 60% in experiment [8]; 25% in [9]. The Survival result in [5] is “inactive”. Moreover, the inhibition result (in [10]; with Staphylococcus aureus [3]) was “Active” throughout.
For the molecule `CCCCCCCCCCCCCC[C@@H](O)[C@@H](O)[C@H](CO[C@H]1O[C@H](CO)[C@H](O)[C@H](O)[C@H]1O)NC(=O)CCCCCCCCCCc1ccccc1`, the inhibition result in [2] was “Active”.
As to `CCCCCCCCCCCCCC[C@@H](O)[C@@H](O)[C@H](CO[C@H]1O[C@H](CO)[C@H](O)[C@H](O)[C@H]1O)NC(=O)CCCCCCCc1ccc(F)cc1`, in experiment [1], the Survival was determined as 57%. Also, in experiment [10], the inhibition result was “Active”.
With `CCCCCCCCCCCCCC[C@@H](O)[C@@H](O)[C@H](CO[C@H]1O[C@H](C(=O)O)[C@H](O)[C@H](O)[C@H]1O)NC(=O)CCCCCCCCCCc1ccc(Oc2ccc(F)cc2)cc1`, the Survival in [1] worked out at 64%; in [4], 23%; in [7], 80%; in experiment [8] it was 40%; in [9], 20%. Moreover, in experiment [5], the Survival entry is “inactive”. Besides, the inhibition entry (in experiment [10]; in the experiment on Staphylococcus aureus [3]; with Staphylococcus aureus [11]) was “Active” in each case. Moreover, in the experiment on Staphylococcus aureus [12], the inhibition result is “inactive”.
With `CCCCCCCCCCCCCC[C@@H](O)[C@@H](O)[C@H](CO[C@H]1O[C@H](CO)[C@H](O)[C@H](O)[C@H]1O)NC(=O)CCCCCCCc1ccccc1`, the inhibition entry in experiment [2] was “Active”.
For `CCCCCCCCCCCCCCCCCCCCCCCC(=O)N[C@@H](CO[C@H]1O[C@H](CO)[C@H](O)[C@H](O)[C@H]1O)[C@H](O)[C@H](O)CCCCC`, in [2], the inhibition entry is “inactive”.
The same measure, in the same setting: next, `CCCCCCCCCCCCCCC[C@@H](O)[C@H](CO[C@H]1O[C@H](C(=O)O)[C@H](O)[C@H](O)[C@H]1O)NC(=O)CCCCCCCCCCCCC`: “inactive”.
